# APJ antag – antagonists of human APJ apelin receptor; CHO-K1 APJ beta-arrestin complementation, luminescence; inhibition, % at 20 µM; 0.32% of 330,000 active; AID 2521;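 active = inhibition above about 40% at 20 µM, limit read from the data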;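 also: cells challenged with 10 nM apelin-13 agonist together with compound; plate controls were apelin-13 plus DMSO wells for no effect and DMSO wells lacking apelin-13 for full effect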
# APJ agonist – agonists of human APJ apelin receptor | P35414 | CHO-K1 APJ PathHunter beta-arrestin, luminescence; 0% DMSO wells, 100% apelin | 0.11% of 330,000 active | activation, % at 20 µM | AID 2520;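 active = activation more than six SD over the plate average, tested at 20 µM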;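 also: 0% = DMSO alone and 100% = apelin-13 at 10 nM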
#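 Test system – PathHunter CHO-K1 APJ (AGTRL-1) beta-arrestin reporter cells · Input – 1000 cells/well · Compound – single test compound dose, 20 µM final, 1% DMSO · Times – compound stimulation 90 min at 25 °C, detection 60 min · Technique – beta-gal luminescence · Read-out basis – APJ–arrestin association signal · Control set – negative DMSO alone, positive Apelin-13 at 10 nM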
# CXCR6 inh – blocks human CXCR6 beta-arrestin recruitment | CHO-K1 PathHunter CXCR6 beta-arrestin, luminescence | O00574 | 0.36% of 360,000 active | inhibition, % at 20 µM; in the data active = inhibition above about 34%, passing the limit was not always enough;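 also: antagonist mode with CXCL16 agonist at 10 nM final; 0% = 10 nM CXCL16 with DMSO and 100% = unstimulated wells without agonist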
# CCR6 antagonist – antagonists of human CCR6 receptor; inhibition, % at 20 µM; CHO-K1 CCR6 PathHunter beta-arrestin, luminescence, CCL20-stimulated; P51684; 0.49% of 340,000 active;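 active = compounds whose inhibition of the agonist-driven luminescence signal at 20 µM reaches about 50%, limit read from the data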;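 also: cells stimulated with CCL20 at 14 nM final; plate controls were DMSO with CCL20 for no effect and DMSO without agonist for full effect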
# B2AR ag – activates human beta-2 adrenergic receptor causing internalization; Am2.2-beta2AR cells, FAP receptor internalization, flow cytometry; response, % (no concentration beside the values); 0.43% of 340,000 active; AID 504454;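 active = response above a set limit, near 3 SD of response in nonfluorescent compounds, cut at about 42% in these data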
# Target sequence (P07550 whole entry, looked up): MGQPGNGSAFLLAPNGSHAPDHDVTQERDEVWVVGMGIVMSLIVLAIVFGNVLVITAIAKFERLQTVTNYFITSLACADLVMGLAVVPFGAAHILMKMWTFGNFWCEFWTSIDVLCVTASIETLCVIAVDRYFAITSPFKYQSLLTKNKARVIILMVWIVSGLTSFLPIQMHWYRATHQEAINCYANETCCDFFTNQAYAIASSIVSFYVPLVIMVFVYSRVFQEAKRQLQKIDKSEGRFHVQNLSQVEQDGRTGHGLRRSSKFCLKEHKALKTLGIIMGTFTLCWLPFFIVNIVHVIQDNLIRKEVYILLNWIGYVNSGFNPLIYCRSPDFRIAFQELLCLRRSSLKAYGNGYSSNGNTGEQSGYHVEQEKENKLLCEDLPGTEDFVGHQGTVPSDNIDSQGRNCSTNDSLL
# EBI2 block – blocks human EBI2 receptor beta-arrestin signaling. P32249. inhibition, % at 5 µM. AID 651636. EBI2 beta-arrestin recruitment, luminescence, 7a,25-OHC stimulated. 0.81% of 360,000 active; in the data active = inhibition above about 38%;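 also: enzyme fragment complementation signal reports receptor beta-arrestin coupling in cells; 0% = agonist plus DMSO wells and 100% = wells without agonist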
# Starred values were filed as active, the others as inactive; . = not tested or not shown. Shown are actives, neighbours in structure and some others; about 1.8% of the full set was active somewhere.
SMILES,APJ antag,APJ agonist,CXCR6 inh,CCR6 antagonist,B2AR ag,EBI2 block
C/C(=N/Nc1ccc([N+](=O)[O-])cc1)c1c[nH]c2ccccc12,37.1,-9.3,38.2,70.4*,-138.7,34.7
C#CCOCCOCCOCCNc1nc(N2CCN(C(=O)CCCCCCCCCCNC(=O)[C@@H](CCSC)n3cc(CCO)nn3)CC2)nc(N2CCN(C(=O)CCCCCCCCCCNC(=O)[C@H](CCCN=C(N)N)n3cc(C[C@@H](C)CC)nn3)CC2)n1,4.4,-1.7,0.1,-14.4,57.5*,4.7
CCCCNC(=O)CNC(=S)N(Cc1ccccc1)Cc1cccnc1,8.6,-3.9,-2.5,-0.6,51.7*,2.8
CCC(=O)NC(c1ccc(C)cc1)c1cc([N+](=O)[O-])c2cccnc2c1O (configuration not stated),.,.,51.1*,48.4,-4.8,-1.3
Cc1ccc(NCC(=O)c2ccc([N+](=O)[O-])cc2)cc1,-12.8,8.8,-2.9,-3.9,7.1,15.4
COc1ccc(/C=N\NC(=O)c2cc(O)c(O)c(O)c2)cc1COc1ccc(C(=O)OCC(C)C)cc1,11.6,4.5,8.9,54.7*,17.2,4.3
Cc1nc(N2CCN(C)CC2)c2sc(=S)n(-c3ccccc3)c2n1,-55.6,-1.8,-2.2,13.9,-0.9,-0.1
Cc1ccc(-c2nc3ncccc3o2)cc1NC(=O)c1ccc([N+](=O)[O-])o1,-43.8,3.8,8.0,-2.5,11.0,-12.7
O=C(CCC(=O)Nc1cccc(Cl)c1)N/N=C/c1cc([N+](=O)[O-])ccc1O,26.6,-7.1,16.2,38.5,2.9,-5.6
COc1cc(/C=C2\CC/C(=C\c3cc(OC)c(O)c(OC)c3)C2=O)cc(OC)c1O,-6.1,-2.6,42.2*,54.9*,11.6,22.9
CN1C[C@@H]2[C@@H]3C(=O)N(C)C(=O)[C@@H]3[C@](Cc3ccccc3)(C1=O)N2C(=O)c1ccc(Cl)cc1,.,.,-0.3,0.0,9.3,-3.0
Clc1ccc2c(SCC3CO3)c3ccccc3nc2c1 (configuration not stated),.,.,16.9,-11.0,82.5*,-9.2
O=C(NC1CCCCC1)C(c1ccncc1)n1c(=O)c(-c2cc3ccccc3[nH]2)nc2ccccc21 (configuration not stated),.,.,.,.,.,-6.5
Cc1c(N/N=C(\C#N)C(=O)c2ccc(Cl)cc2)c(=O)n(-c2ccccc2)n1C,.,.,76.8*,81.3*,-3.5,13.8
Cc1ccc(CC(=O)N2CCN(c3ccccc3F)CC2)cc1,0.4,-3.3,3.7,8.3,-0.3,7.8
CC(C)(C)NNC(=S)Nc1ccc(S(=O)(=O)N2CCOCC2)cc1,1.2,2.5,5.2,10.6,3.4,-4.5
O=[N+]([O-])c1cc([N+](=O)[O-])c2cc3ccccc3nc2c1,15.6,-1.8,41.1*,44.5,32.4,70.3*
CC(=O)Nc1ccc(S(=O)(=O)O)c(OC(C)=O)c1,.,.,-2.5,7.8,4.5,6.6
CCN1/C(=C\C=C2\C(=O)N(C)C(=S)N2C)Sc2ccccc21,12.6,19.1*,23.2,37.8,-12.1,20.9
O=C1NC(=S)SC1=C1CCCCCC1,16.9,-4.4,5.2,51.0*,4.4,-1.8
Cc1noc(C)c1C(=O)N1CCC1(C)C(=O)NS(=O)(=O)c1ccccc1Cl (configuration not stated),.,.,0.0,.,.,-4.4
O=C(Nc1nnc(-c2ccco2)o1)c1ccc(S(=O)(=O)N2CCCC2)cc1,-1.8,-2.6,8.4,6.8,-8.6,2.9
O=C1N/C(=N\S(=O)(=O)c2ccccc2)S/C1=C\c1cc([N+](=O)[O-])ccc1O,32.9,-2.6,13.5,14.6,7.5,-5.7
O=C(Cn1ncc(Cl)c(Cl)c1=O)NCC1CCCCC1,.,.,3.6,10.5,59.8*,13.3
C/C(=N\OCC(=O)OCC(=O)N(C)c1ccccc1)c1ccc2c(c1)OCO2,3.7,-1.5,-12.1,5.2,2.7,-7.0
SMILES,APJ antag,APJ agonist,CXCR6 inh,CCR6 antagonist,B2AR ag,EBI2 block
O[C@@H]1[C@@H](O)C=C2CCN3Cc4cc5c(cc4[C@H]1C23)OCO5 (some centres not stated),13.8,9.3,8.3,1.4,60.7*,13.4
COc1ccc(N2C(=O)CC(Sc3ncn[nH]3)C2=O)c(OC)c1 (configuration not stated),8.9,3.9,-4.0,79.3*,15.3,-2.3
Cc1ccc(C)c(C(=O)CCC(=O)N2CCN(c3cccc(C(F)(F)F)c3)CC2)c1,1.0,-2.7,2.1,14.7,4.3,-4.5
OC(c1ccc(-c2ccccc2)cc1)c1ncc(-c2ccccc2F)[nH]1 (configuration not stated),.,.,-3.9,.,.,0.5
COc1ccccc1C(=O)N=Nc1c(O)[nH]c2ccc([N+](=O)[O-])cc12,.,.,2.2,19.4,4.9,2.0
C#CCOCCOCCOCCNc1nc(N2CCN(C(=O)CCCCCCCCCCNC(=O)[C@H]([C@@H](C)CC)n3cc(CCCCN=C(N)N)nn3)CC2)nc(N2CCN(C(=O)CCCCCCCCCCNC(=O)[C@@H]([C@H](C)O)n3cc(C)nn3)CC2)n1,17.5,-4.0,5.9,-3.3,104.2*,3.9
O=[N+]([O-])c1cc(Br)c(Nc2ccccc2)c([N+](=O)[O-])c1,-17.8,7.7,8.8,2.6,46.6*,-2.1
CCCCCOc1ccc(Br)cc1/C(C)=N/NC1=NCCN1,0.4,4.2,-3.7,21.0,43.7*,-26.4
O=C1C(Cl)=C(N2CCCCC2)C(=O)C(Cl)=C1c1cnc(N2CCCCC2)s1,-16.0,6.9,14.2,69.7*,35.3,-16.2
S=c1sc2c(Cl)ncnc2n1-c1ccccc1,.,.,18.7,3.1,103.5*,21.3
COc1cc(/C=C2\COC/C(=C\c3cc(OC)c(OC)c(OC)c3)C2=O)cc(OC)c1OC,.,.,38.7*,55.3*,43.0*,44.8*
Cc1ccnc(N2C(=O)c3cccc4c([N+](=O)[O-])ccc(c34)C2=O)c1,-11.5,-0.8,41.9*,49.7,8.1,27.6
CCC1=NN(C(=O)c2cccc(Br)c2)C(O)(c2ccc(Br)cc2)C1 (configuration not stated),28.0,-5.3,32.2,56.0*,19.9,13.1
COC(=O)/C=C1/SC(=Nc2ccc(Cl)c(Cl)c2)NC1=O,-1.1,-0.6,2.7,-0.1,17.2,13.3
Oc1ccc(CN2CCN(Cc3ccccc3)CC2)c2cccnc12,13.5,-6.1,27.2,17.3,9.3,67.7*
Cc1ccccc1CSCC1Nc2ccc(C(=O)NCCc3ccccc3)cc2NC1=O (configuration not stated),.,.,1.5,.,.,-4.1
C=CCC[C@H](Cc1ccc(F)cc1)C(=O)OC[C@@H](NC(=O)[C@H](CC=C)CC(=O)NCCO)c1ccccc1,10.3,-0.2,-9.1,-5.4,-2.4,3.6

# From PubChem
